High-throughput results: PubChem BioAssay, The Scripps Research Institute Molecular Screening Center
Hits are enriched below; roughly 3.4% of the tested compounds scored in any of these assays.
TAAR1 ag – human TAAR1 agonism; hit rate 0.99% among 360,000; AID 624467; activation, % at 3 µM; CHO RD-HGA16 TAAR1, Fluo-8 calcium fluorescence; vehicle wells 0%, saturating PEA agonist 100%;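 active means activation above the mean activation of all test compounds in the run plus 3 SD, cut at about 38% in these data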
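System: CHO-derived RD-HGA16 cells with stable Gα16 and human TAAR1. Times: 17-24 h plating, Fluo-8 75 min 37 °C, 30 min RT. Measured by: calcium-sensitive Fluo-8 signal, excitation 470-495, emission 515-575 nm. Read-out basis: % activation relative to PEA EC100 response. Control set: DMSO and PEA EC100. Repeats: no replicates (n 1).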
CHRM1 antagonist – human CHRM1 antagonism. P11229. CHO-K1 hM1, Fluo-8 calcium fluorescence, ACh EC80 antagonist. inhibition, % at 3 µM. hit rate 1.3% among 360,000. AID 588852;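 active means percent inhibition above its own plate's cutoff, namely the mean of that plate's compound wells plus 3 SD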;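 further: peak over basal fluorescence ratio during 140 s after agonist addition; 0% = ACh EC80 plus DMSO and 100% = DMSO alone without agonist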
Target sequence (P11229 whole entry, looked up): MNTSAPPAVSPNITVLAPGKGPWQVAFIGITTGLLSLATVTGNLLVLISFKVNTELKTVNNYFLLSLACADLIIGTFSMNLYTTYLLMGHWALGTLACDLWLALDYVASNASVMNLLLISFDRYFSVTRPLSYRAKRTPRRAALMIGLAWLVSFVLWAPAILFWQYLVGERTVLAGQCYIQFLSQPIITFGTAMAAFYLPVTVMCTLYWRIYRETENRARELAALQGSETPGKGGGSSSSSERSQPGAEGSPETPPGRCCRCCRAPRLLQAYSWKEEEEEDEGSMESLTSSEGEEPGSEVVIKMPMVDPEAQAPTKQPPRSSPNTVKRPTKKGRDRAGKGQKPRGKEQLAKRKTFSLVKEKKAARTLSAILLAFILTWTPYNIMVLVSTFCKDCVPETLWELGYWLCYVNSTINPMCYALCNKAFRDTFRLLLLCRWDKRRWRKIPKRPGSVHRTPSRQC
CHRM1 agonist – human M1 muscarinic receptor agonism | activation, % at 3 µM | hit rate 0.33% among 360,000 | CHO-K1 hM1, Fluo-8 calcium fluorescence, agonist mode; 0% DMSO, 100% acetylcholine EC100 | AID 588814 | P11229;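 active means activation above the run's mean compound activation plus 3 SD, cut at about 16% in these data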;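 further: peak over basal fluorescence ratio within a 140 s kinetic read after compound addition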
TAAR1 antagonist – antagonists of human TAAR1 | Q96RJ0 | CHO RD-HGA16 TAAR1, Fluo-8 calcium fluorescence, antagonist | inhibition, % at 3 µM | hit rate 1.5% among 360,000;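 active means inhibition above a per-plate cutoff, the mean inhibition of test compounds on that plate plus 3 SD, cut at about 49% in these data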;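 further: 0% = DMSO plus EC80 beta-PEA response and 100% = DMSO alone without agonist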
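Assay system: RD-HGA16 CHO cells with stable hTAAR1 and Gα16 / Reagent: EC80 β-phenethylamine stimulus / Doses: 3 µM, single point / Timing: dye loading 75 min at 37 °C, then 30 min room temperature / Measured by: Fluo-8 intracellular calcium dye fluorescence, real-time kinetic reads / Controls: vehicle wells and EC80 agonist wells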
CHRM1 PAM – human CHRM1 positive allosteric modulation | activation, % at 3 µM | AID 588819 | hit rate 0.088% among 360,000 | P11229 | CHO-K1 hM1, Fluo-8 calcium fluorescence, ACh EC20; 0% = ACh EC20, 100% = maximal ACh; in the data active means activation above about 19%, passing the limit was not always enough
Active calls of the source: *; . = no result shown.

SMILES	TAAR1 ag	CHRM1 antagonist	CHRM1 agonist	TAAR1 antagonist	CHRM1 PAM
CCOC(=O)Cc1csc(NC(=O)CSc2ncnc3c2cnn3-c2ccccc2Cl)n1	22.8	27.6*	0.3	62.1*	-11.6
Cc1ccc(N2CCN(C(C(=O)Nc3c(C)cccc3C)c3cc4ccccc4o3)CC2)cc1 (stereo unspecified)	3.5	.	.	-10.3	.
O=C(OCC(=O)N(C1CCCCC1)C1CCCCC1)c1ccc(Cl)nc1	-0.8	-22.3	0.3	10.5	23.6*
Cc1ccc(N2C(=O)CSC23C(=O)Nc2ccccc23)cc1 (stereo unspecified)	0.5	41.2*	-4.8	10.6	-18.7
CCCCSc1nc2[nH]ncc2c(=O)[nH]1	5.4	2.4	-9.3	9.5	2.0
Cc1ccc(Cl)cc1NC(=O)N(C)CCOC(=O)Nc1cccc(Cl)c1	-0.2	.	.	27.1	.
Cc1ccc(NS(=O)(=O)c2ccc(-n3cccn3)cc2)cc1F	2.5	10.1	1.1	-5.1	-6.7
Cc1ccc(C)c(NC(=O)C2CCN(S(=O)(=O)c3ccc4c(c3)NC(=O)CO4)CC2)c1	-0.2	36.5*	-4.0	13.7	-3.0
COc1ccc(C(=O)Nc2cccc(/C(C)=N\NC(=O)c3ccoc3C)c2)cc1OC	12.8	-7.4	-1.7	49.2*	1.6
CCOC(=O)C1CCCN(C(=O)C2c3ccccc3Oc3ccccc32)C1 (stereo unspecified)	13.4	34.6*	79.2*	8.0	-29.6
CC(=O)c1cccc(NC(=O)Nc2cccs2)c1	42.4*	1.9	5.3	28.2	1.3
COc1ccc(C(=O)Nc2ccccc2N2CCN(C(=O)c3ccccc3)CC2)cc1Br	1.1	34.7*	-4.6	45.5	-14.0
CN(c1ccccc1)S(=O)(=O)c1ccc(NC(=O)c2nc(S(C)(=O)=O)ncc2Cl)cc1	18.2	31.4	-0.4	48.9*	-9.6
CC1CCCCN1C(=O)COc1ccc(S(=O)(=O)N2CCCC2)cc1[N+](=O)[O-] (stereo unspecified)	1.6	-3.8	-4.3	25.4	4.8
Cc1ccc(S(=O)(=O)N2[C@@H](CO)CO[C@H]2CC(=O)c2cccc3ccccc23)cc1	0.2	.	.	-29.4	.
CN1CCN(CC(=O)N2c3ccccc3Sc3ccccc32)CC1	2.3	99.9*	-10.2	-8.1	-31.5
CCCN1C(=O)c2[nH]nc(-c3ccccc3)c2C1c1ccc(F)cc1 (stereo unspecified)	0.6	.	.	-43.8	.
CCCCC(=O)NNC(=S)NCc1ccccc1	7.9	38.9*	-3.4	-2.6	3.2
COc1ccc(Cl)cc1C(=O)CSc1nnnn1C1CCCCC1	15.3	26.9*	-3.4	13.5	-16.3
O=C(N[C@H](c1cccc(Br)c1)[C@@H]1CCCC=C1c1ccccc1)C(F)(F)F	0.1	.	.	12.4	.
COc1ccc(-c2noc(CN3CCCCC3c3nccn3C)n2)cc1 (stereo unspecified)	0.5	11.8	-4.5	-30.0	-10.5
CC(=O)c1ccc(NC(=O)Nc2ccc(Br)cc2C)cc1	10.8	30.9*	2.6	6.5	-9.9
COC(=O)[C@]12C[C@H](CC(=O)NCc3ccc(C)o3)C(=O)N(Cc3ccccc3)C1=C[C@H](C1CCCC1)O[C@@H]2C	-2.4	.	.	-38.2	.
CN(C)c1ccc(C=NNc2nc3c([nH]2)c(=O)n(C)c(=O)n3C)cc1	6.1	24.3*	-1.6	-1.6	-13.5
CCOC(=O)/C(C#N)=C/c1c(N2CCN(Cc3ccc4c(c3)OCO4)CC2)nc2c(C)cccn2c1=O	0.7	5.0	-8.3	9.5	-4.2
SMILES	TAAR1 ag	CHRM1 antagonist	CHRM1 agonist	TAAR1 antagonist	CHRM1 PAM
Cc1noc(C)c1CCC(=O)NC1CCCN(Cc2ccc(CC(C)C)cc2)C1 (stereo unspecified)	-0.2	54.1*	-4.9	-10.3	-22.3
Nc1ccn([C@@H]2O[C@H](C(=O)NCC(=O)N3CCOCC3)[C@@H](O)[C@H]2O)c(=O)n1	-0.1	.	.	6.6	.
COc1ccc(N2CCN(c3ncnc4c3[nH]c3ccccc34)CC2)cc1	15.0	30.3	1.7	66.5*	-11.1
CC(C)C[C@@H]1COc2cccc(NCCO)c2S(=O)(=O)N1	2.2	.	.	-10.7	.
O=C1OCCN1C(=O)[C@H]1[C@H](c2ccc(Cl)cc2)C(c2ccccc2)=NN1c1ccccc1	4.1	25.8*	-3.4	-12.8	-13.4
COC(=O)C1=C[C@@H](C(=O)OC)C2C3=C(C(=O)C24CCCCC4)[C@H](C)n2c(=O)n(-c4ccccc4)c(=O)n2[C@@H]3C1 (stereo partly specified)	12.5	8.5	-4.7	51.9*	-3.5
COC(=O)[C@]12CCCCC=C1N(CCC1=CCCCC1)C(=O)[C@H](CC(=O)N1CCC(c3ccccc3)CC1)C2	-1.4	.	.	6.6	.
COc1ccc(N(CC(=O)NCCSCc2ccccc2C)S(=O)(=O)c2ccccc2)cc1	4.7	12.9	-3.0	51.6*	-4.3
O=C(N[C@@H](Cc1ccccc1)c1nc2ccccc2[nH]1)c1ccc([N+](=O)[O-])cc1	-3.4	.	.	8.3	.
CC(C)NC(=O)C1(C)CN(S(C)(=O)=O)CC(=O)N1C1CCCCCC1 (stereo unspecified)	-0.2	.	.	-7.9	.
CC(C)Oc1cccc(C(=O)C2CCCN(Cc3cnn(C(C)C)c3)C2)c1 (stereo unspecified)	3.0	11.6	-12.9	21.8	-16.9
CCc1c(-c2ccccc2)ncn1CCc1ccccc1OC	11.1	.	.	-5.8	.
O=S1(=O)CC(N2CCCCC2)CN1Cc1ccc(F)cc1 (stereo unspecified)	0.7	-15.2	-5.3	-0.7	14.7
COc1ccccc1Cc1c(-c2cccc(Br)c2)nc2ccc(C)cn12	3.8	.	.	-28.2	.
COC(=O)CNC(=S)NC(=O)c1ccc(C(C)(C)C)cc1	11.2	72.0*	-7.3	-7.4	-23.5
CCCCCCCCN1C(=O)[C@@H](CC(=O)N2CCC(c3ccccc3)CC2)C[C@@]2(C(=O)OC)C1=C[C@H](C(C)(C)C)O[C@@H]2C	2.6	.	.	-31.6	.
CC(=O)C1=C(C)NC(SCC(=O)c2ccc(F)cc2)=C(C#N)C1c1ccco1 (stereo unspecified)	8.4	15.7	-7.1	50.9*	-13.6
O=[N+]([O-])c1ccc(Oc2ccc(S(=O)(=O)Nc3ccccc3)cc2)cc1	.	41.6*	19.4*	.	-17.4
Cc1c(C(=O)NCc2ccccc2)oc2ccc(S(=O)(=O)N3CCC4(CC3)OCCO4)cc12	18.3	8.8	-1.5	22.8	0.3
CC1(Cc2ccccc2OC(F)(F)F)C(=O)Nc2c(Cl)ccc(Cl)c21 (stereo unspecified)	2.1	-7.8	-3.2	25.4	0.1
CC1CN(C(=O)COC(=O)/C=C/c2ccccc2)CC(C)O1 (stereo unspecified)	0.9	28.8*	-0.8	-25.9	-13.7
COC(=O)[C@]12C[C@H](CC(=O)NCc3cccs3)C(=O)N(CCC3=CCCCC3)C1=C[C@H](C(C)(C)C)O[C@@H]2C	-1.5	.	.	-28.7	.
